Source: PubChem BioAssay (several laboratories)
GRK2 aptamer HTS – human GRK2 inhibition via aptamer displacement; P25098; bead flow cytometry, FAM-aptamer displacement from GRK2; inhibition of aptamer binding, % at 10 µM; hit rate 0.59% among 330,000; AID 488847;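 active = inhibition of aptamer binding above 40%, roughly 3 SD of noise, on plates passing a quality check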;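 note: median bead fluorescence of bound FAM aptamer so fluorescent compounds give negative values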
HCV NS3 hel inh – inhibitors of Hepatitis C virus NS3 helicase; NS3 helicase DNA unwinding, Cy5 molecular beacon fluorescence; inhibition, % at 10.9 µM; hit rate 0.56% among 290,000; AID 1800;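 active = inhibition above the mean of all tested compounds plus 3 SD, set per campaign, cut at about 35% in these data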;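 note: 0% = DMSO wells and 100% = thioflavine S control wells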
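Control set: DMSO versus 110 µM thioflavine S; Material: NS3 helicase fragment of HCV; Measured by: Cy5 fluorescence at 0 and 60 min, beacon hairpin quenching; Read-out basis: percent inhibition from t60/t0 fluorescence ratio; Times: reaction time 60 min, 25 °C; Repeats: single replicate; Compound dosing: single dose, 10.9 µM nominal final, DMSO 0.8% final.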
DAGLB inh – blocks human DAGLB lipase activity | hit rate 0.059% among 340,000 | Q8NCG7 | AID 504411 | HEK293T DAGLB membrane lysate, EnzChek fluorogenic substrate | inhibition, % at 5.17 µM; in the data active = inhibition above about 34%;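 note: 0% = enzyme with vehicle and 100% = wells lacking enzyme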
DNA FID counter – counter-screen for HCV NS3 helicase inhibitors: DNA intercalator displacement. DNA fluorescent intercalator displacement, fluorescence. inhibition, % at 7.9 µM. hit rate 0.17% among 290,000. AID 1845; in the data active = inhibition above about 37%;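 note: 0% = vehicle and 100% = reference compound; higher means more ethidium bromide displaced from hairpin DNA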
HCV core dimer – blocks dimerization of HCV core protein; hit rate 0.33% among 300,000; inhibition, % at 5 µM; TR-FRET GST/Flag-core106 dimerization, 1536-well;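 active = inhibition above the mean of all tested compounds plus 3 SD, set per screening campaign, cut at about 45% in these data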
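Assay system: GST-tagged and Flag-tagged HCV core protein residues 1-106 / Times: compound-protein-antibody incubation 4 h at 22.5 °C / Signal: time-resolved FRET, ex 340 nm, em 617 and 671 nm / Evaluation: % inhibition based on acceptor/donor emission ratio / Benchmarks: wells lacking GST-core106 and wells with excess unlabelled core106 / Repeats: singlicate, one well per compound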
GPR7 antagonist – blocks human GPR7 receptor signaling; GPR7-expressing cells, fluorescence antagonist assay; P48145; hit rate 1.1% among 290,000; inhibition, % at 4.4 µM; in the data active = inhibition above about 16%, passing the limit was not always enough;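 note: cells stimulated with the agonist NPW; 0% = agonist with vehicle and 100% = vehicle without agonist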
Target sequence (P48145 whole entry, looked up): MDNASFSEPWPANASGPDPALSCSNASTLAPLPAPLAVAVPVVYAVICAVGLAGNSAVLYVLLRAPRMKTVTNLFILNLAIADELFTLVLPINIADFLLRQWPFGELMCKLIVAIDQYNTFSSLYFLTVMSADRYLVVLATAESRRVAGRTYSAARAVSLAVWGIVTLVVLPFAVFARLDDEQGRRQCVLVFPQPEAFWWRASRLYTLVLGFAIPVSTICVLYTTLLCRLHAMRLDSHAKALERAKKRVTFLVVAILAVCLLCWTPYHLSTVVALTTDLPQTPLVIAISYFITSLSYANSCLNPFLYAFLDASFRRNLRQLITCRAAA
Starred values were filed as active, the others as inactive; ! = not active in a repeat. Most compounds without a hit are left out; they make up all but 2.2% or so of the library.

For CCCCCC#CCC#CCC#CCC#CCCCC(=O)O the results were GRK2 aptamer HTS 50*, HCV NS3 hel inh 4, DNA FID counter -31, HCV core dimer 54* and GPR7 antagonist -6.
COc1ccc2cc(C(C)C(=O)NC3CCC(O)CC3)ccc2c1 (stereo unspecified) was read as GRK2 aptamer HTS 1, HCV NS3 hel inh -2, DAGLB inh -1, DNA FID counter -15, HCV core dimer -5 and GPR7 antagonist -5.
`CC(C)Oc1cccc(C(=O)N/N=C/c2coc3ccccc3c2=O)c1` gave GRK2 aptamer HTS 8, HCV NS3 hel inh 2, DAGLB inh 3, DNA FID counter -7 and GPR7 antagonist 1.
For COc1ccc(-c2csc(/C(C#N)=C\c3ccc(OC)c([N+](=O)[O-])c3)n2)cc1 the results were GRK2 aptamer HTS 90*, HCV NS3 hel inh 9, DAGLB inh -3, DNA FID counter 0, HCV core dimer 6 and GPR7 antagonist -9.
Screening Cc1cc(C)cc(-n2c3nc4ccccc4nc3c3c(=O)n(Cc4ccco4)cnc32)c1 returned GRK2 aptamer HTS 5, HCV NS3 hel inh 43*, DAGLB inh 7, DNA FID counter -22, HCV core dimer 60* and GPR7 antagonist -8.
`O=C(N=Nc1c(O)[nH]c2ccc([N+](=O)[O-])cc12)c1ccccc1Cl` gave GRK2 aptamer HTS 3, HCV NS3 hel inh -2, DAGLB inh 5, DNA FID counter 5, HCV core dimer 2 and GPR7 antagonist 0.
N=c1n(N)c2ccccc2n1CC(=O)c1ccc(Br)cc1 was read as GRK2 aptamer HTS 0, HCV NS3 hel inh -20, DAGLB inh 1, DNA FID counter 17, HCV core dimer -12 and GPR7 antagonist -4.
`Cc1cc(C)c(OCC(=O)Nc2ccccc2N2CCCCC2)c(C)c1` gave GRK2 aptamer HTS 0, DAGLB inh -3 and HCV core dimer -6.
Screening COc1ccc(OC)c(C(c2nnnn2C2CCCC2)N2CCc3ccccc3C2)c1 (stereo unspecified) returned GRK2 aptamer HTS 0, HCV NS3 hel inh -14, DAGLB inh -7, DNA FID counter -30, HCV core dimer 15 and GPR7 antagonist 14.
CCC[C@H](CN[C@@H](CNC)[C@H](C)CC)NCCc1cc(C(F)(F)F)cc(C(F)(F)F)c1 was read as GRK2 aptamer HTS 0, HCV NS3 hel inh -67, DAGLB inh -8, DNA FID counter 39*, HCV core dimer -26 and GPR7 antagonist 24.
For O=C1CC(=O)N(Cc2ccco2)C(=O)N1 the results were GRK2 aptamer HTS 89*, HCV NS3 hel inh 12, DAGLB inh -3, DNA FID counter -13, HCV core dimer -29 and GPR7 antagonist 0.
For COc1cc(/C=N/NC(=O)c2ccc(COc3ccccc3Cl)o2)cc(Br)c1O the results were GRK2 aptamer HTS 0, HCV NS3 hel inh -2, DAGLB inh 3, DNA FID counter -20, HCV core dimer -2 and GPR7 antagonist 30*.
`COc1cc(/C=N/NC(=O)c2ccc(F)cc2)ccc1OC(=O)c1ccco1` gave GRK2 aptamer HTS 4, HCV NS3 hel inh 0, DAGLB inh -2, DNA FID counter -16, HCV core dimer -11 and GPR7 antagonist 5.
Screening O=c1nc2n(c3ncccc13)CCCCC2 returned GRK2 aptamer HTS 0, HCV NS3 hel inh 0, DAGLB inh 0, DNA FID counter 9, HCV core dimer -1 and GPR7 antagonist -8.
CCOC(=O)c1c(C)n(C)c2ccc(OC(=O)c3ccoc3)cc12 was read as GRK2 aptamer HTS 0, HCV NS3 hel inh 7, DAGLB inh -4, DNA FID counter 3, HCV core dimer 6 and GPR7 antagonist 16*.
`COc1ccc(/C=C/C(=O)Nc2cccc(C(C)=O)c2)cc1` gave GRK2 aptamer HTS 88*, HCV NS3 hel inh -4, DAGLB inh -1, DNA FID counter -7, HCV core dimer 4 and GPR7 antagonist 6.
COc1ccc(N(CC(=O)N/N=C/c2ccc(-c3ccc([N+](=O)[O-])cc3)o2)S(=O)(=O)c2ccc(C)cc2)cc1 was read as GRK2 aptamer HTS 4, HCV NS3 hel inh -2, DAGLB inh 1, DNA FID counter -1, HCV core dimer 52* and GPR7 antagonist 5.
Screening O=C(Nc1cccc2ccccc12)OCc1cncs1 returned GRK2 aptamer HTS 3, HCV NS3 hel inh 2, DAGLB inh -1, DNA FID counter -4, HCV core dimer 0 and GPR7 antagonist 2.
Screening CS(=O)(=O)N(CC(=O)N1CCN(Cc2ccccc2)CC1)Cc1ccccc1 returned GRK2 aptamer HTS 2, HCV NS3 hel inh -2, DAGLB inh 1, DNA FID counter -15, HCV core dimer -1 and GPR7 antagonist 16*.
For O=C1CC(N2CCN(S(=O)(=O)c3cccc(C(F)(F)F)c3)CC2)C(=O)N1Cc1ccccc1 (stereo unspecified) the results were GRK2 aptamer HTS 1, HCV NS3 hel inh -4, DAGLB inh -1, DNA FID counter -26, HCV core dimer 1 and GPR7 antagonist 25*.
O=C(CC1CCCC1)Nc1ccc2c(c1)CCC2 was read as GRK2 aptamer HTS 0, HCV NS3 hel inh 39*, DAGLB inh -5, DNA FID counter -5, HCV core dimer -2 and GPR7 antagonist -3.
For COC(=O)c1ccc(NC(=O)CCS(=O)(=O)c2ccc(Br)s2)cc1 the results were GRK2 aptamer HTS 0, HCV NS3 hel inh 1, DAGLB inh -2, DNA FID counter -9, HCV core dimer 1 and GPR7 antagonist 3.
`O=C(Nc1ccccc1Cl)N1CCN(C/C=C/c2ccccc2)CC1` gave GRK2 aptamer HTS 0, HCV NS3 hel inh 0, DAGLB inh 1, DNA FID counter 0, HCV core dimer -11 and GPR7 antagonist -9.
`Cc1ccc(CNCC2CCCO2)o1` (stereo unspecified) gave GRK2 aptamer HTS 5, HCV NS3 hel inh 11, DAGLB inh 2, DNA FID counter -2, HCV core dimer 0 and GPR7 antagonist 19*.
CC(=O)c1c(C)[nH]c(C(=O)Nc2cccc(C#N)c2)c1C was read as GRK2 aptamer HTS 2, HCV NS3 hel inh -6, DAGLB inh -1, DNA FID counter -6, HCV core dimer 1 and GPR7 antagonist -2.
Oc1ccc(N=Nc2c(O)ccc3ccccc23)cc1 was read as GRK2 aptamer HTS 2, HCV NS3 hel inh 9, DAGLB inh 49*, DNA FID counter 26, HCV core dimer -11 and GPR7 antagonist 19.
N=c1c2ccccc2nc2n1CCCCCCCCCCC2 was read as GRK2 aptamer HTS 0, DAGLB inh -5 and HCV core dimer -1.
CCOc1ccc(S(=O)(=O)N(C)CC(=O)NC2CC2)cc1 was read as GRK2 aptamer HTS 5, HCV NS3 hel inh -8, DAGLB inh 1, DNA FID counter -10, HCV core dimer 6 and GPR7 antagonist -21.
`COc1ccc(CCNc2nc(C)nc3c2oc2ccccc23)cc1OC` gave GRK2 aptamer HTS 3, HCV NS3 hel inh -15, DAGLB inh -1, DNA FID counter -23, HCV core dimer -4 and GPR7 antagonist 13.
`NC(=O)CC[C@H](NC(=O)c1ccc(F)cc1)C(=O)OCC(=O)NCc1ccc(F)cc1` gave GRK2 aptamer HTS 1, HCV NS3 hel inh 6, DAGLB inh 2, DNA FID counter 0, HCV core dimer 4 and GPR7 antagonist 6.
